Assay results from ChEMBL document CHEMBL1795258, “A diazen-1-ium-1,2-diolated nitric oxide donor ester prodrug of 3-(4-hydroxymethylphenyl)-4-(4-methanesulfonylphenyl)-5H-furan-2-one: synthesis, biological evaluation and nitric oxide release studies” (Bioorg Med Chem Lett, 2011).

Key:
Mesenteric artery [1] = assay: Inhibition of phenylephrine-induced vasoconstriction in Long Evans rat mesenteric arteries treated 45 mins before phenylephrine challenge; format: functional
Method in brief: (§1)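 Second-order mesenteric arteries (<250 in diameter, ~2 mm long) dissected in cold (0–4 °C) HEPES-buffered phosphate saline, pH 7.4. Mounted on isometric wire myograph and pretreated 45 min with test compound (1 μM) or DMSO. Constriction to phenylephrine 10^-7–5 × 10^-5 M then recorded.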

[2] = target: T1, Prostaglandin G/H synthase 1 (Ovis aries, UniProt P05979); assay: Inhibition of ovine COX1 by enzyme immuno assay
T1 sequence (P05979 whole entry): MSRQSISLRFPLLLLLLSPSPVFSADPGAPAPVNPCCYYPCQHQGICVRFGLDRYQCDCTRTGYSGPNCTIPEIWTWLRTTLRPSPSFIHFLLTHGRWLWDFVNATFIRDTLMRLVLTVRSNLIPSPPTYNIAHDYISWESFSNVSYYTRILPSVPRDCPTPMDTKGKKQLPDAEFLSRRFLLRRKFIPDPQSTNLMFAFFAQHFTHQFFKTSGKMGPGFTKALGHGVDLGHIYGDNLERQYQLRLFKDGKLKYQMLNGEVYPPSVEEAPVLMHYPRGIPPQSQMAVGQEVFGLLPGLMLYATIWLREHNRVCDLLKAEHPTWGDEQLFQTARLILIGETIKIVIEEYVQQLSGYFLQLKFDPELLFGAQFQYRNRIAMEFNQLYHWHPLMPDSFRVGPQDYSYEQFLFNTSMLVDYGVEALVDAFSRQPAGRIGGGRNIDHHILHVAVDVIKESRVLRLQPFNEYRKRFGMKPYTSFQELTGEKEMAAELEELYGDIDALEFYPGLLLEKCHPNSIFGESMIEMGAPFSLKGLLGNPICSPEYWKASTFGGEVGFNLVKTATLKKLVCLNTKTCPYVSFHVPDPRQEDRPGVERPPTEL

Mesenteric artery [3] = assay: tissue or blood; details: Rattus norvegicus, Long Evans
Rattus norvegicus = assay: Antiinflammatory activity in po dosed rat assessed as inhibition of carrageenan-induced foot paw edema after 3 hrs; format: functional
Method in brief: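 Carrageenan-induced rat paw edema; test compound given orally, edema inhibition read at 3 h; potency reported as ED50 in μmol/kg.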

Mesenteric artery [4] = assay: Inhibition of phenylephrine-induced vasoconstriction in Long Evans rat mesenteric arteries assessed as maximum response treated 45 mins before phenylephrine challenge (reference value: 2.13 +/- 0.23 g/mm); format: functional; method in brief: as §1
Mesenteric artery [5] = assay: Inhibition of acetylcholine-induced relaxation in Long Evans rat phenylephrine pre-constricted mesenteric arteries assessed as maximum response (reference value: 0.38 +/- 0.01 g/mm); format: functional
[6] = Prodrug activation in 1.0 x 10^-2 mM of phosphate buffered saline at pH 7.4 assessed as nitric oxide release after 1.5 hrs by Griess reaction; format: physicochemical; details: buffer, pH 7.4, 1.5 h
Method in brief: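 Compound at 1.0 × 10^-2 mM in pH 7.4 phosphate buffer with a little DMSO, 37 °C for 1.5 h. NO measured as nitrite by Griess reaction, expressed as % of theoretical 2 mol NO per mol. Mean of n = 3, variation ≤0.5%.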

[7] = Prodrug activation in 1.0 x 10^-2 mM of phosphate buffered saline at pH 7.4 assessed as nitric oxide release after 1.5 hrs by Griess reaction in presence of rat serum; details: pH 7.4, 1.5 h
Method in brief: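 Compound at 1.0 × 10^-2 mM in pH 7.4 phosphate buffer with a little DMSO plus 90 μL rat serum in 2.4 mL, 37 °C for 1.5 h. Nitrite quantified by Griess reaction as % of theoretical 2 mol NO per mol. Mean of n = 3, variation ≤0.5%.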

IC50 (Mesenteric artery [1])	IC50 [2]	IC50 (Mesenteric artery [3])	Activity [6]	Activity [7]	SMILES	IC20 (Mesenteric artery [1])	ED50 (Rattus norvegicus)	Activity (Mesenteric artery [4])	Activity (Mesenteric artery [5])
1680 nM	33100 nM	95 nM			CS(=O)(=O)c1ccc(C2=C(c3ccc(CO)cc3)C(=O)OC2)cc1	1010 nM	113 µmol/kg	1.51 g/mm	0.3 g/mm
1660 nM		88 nM			CS(=O)(=O)c1ccc(C2=C(c3ccccc3)C(=O)OC2)cc1 [ROFECOXIB]	950 nM	4.8 µmol/kg	1.32 g/mm	0.23 g/mm
			84.5%	85%	[Na+].[O-]/N=[N+](/[O-])N1CCC[C@@H]1CO				
1750 nM	> 100000 nM		4.2%	38.4%	CC(=O)OCO/N=[N+](/[O-])N1CCC[C@@H]1C(=O)OCc1ccc(C2=C(c3ccc(S(C)(=O)=O)cc3)COC2=O)cc1	1370 nM	72.2 µmol/kg	1.17 g/mm	
